Columns and labels:
[1] = test system: TLR4; assay: Western blot, LPS-stimulated RAW264.7 cells; assay type: cell-based, murine; conditions: for expression of MAPKs: Supp Fig. 1c (p-ERK, p-JNK, p-p38)
Summary of the method: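 Total protein extracted with M-PER reagent and quantified by BCA. Membranes incubated with primary antibodies overnight at 4 °C, washed in PBS/0·1% Tween 20, then HRP-conjugated secondary (1:1000) for 2 h. Bands detected by enhanced chemiluminescence, with β-actin as loading reference.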

[2] = test system: TLR4; assay: Cytokine ELISA, LPS-stimulated RAW264.7 cells; assay type: cell-based, murine; conditions: n ≥ 3
Summary of the method: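 Murine macrophages seeded at 2 × 10^5/well (96-well) or 5 × 10^5/well (24-well) and grown overnight, then treated with test compound and LPS. After 24 h treatment, secreted IFN-β was measured by pre-coated mouse IFN-β ELISA. Mouse IL-6 and mouse TNF-α were measured by ELISA kits.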

[3] = test system: RAW264.7 cells; assay: MTT cell viability, RAW264.7 cells; assay type: cell-based, murine; conditions: ≤50 µM
Summary of the method: (§1)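 MTT colourimetric viability assay. HEK-Blue hTLR4 cells (high-glucose DMEM, 10% FBS, normocin) seeded at 5 × 10^4/well. RAW264.7 cells seeded at 2 × 10^5/well. Both grown overnight before exposure to test compound.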

[4] = test system: TLR4 (HEK-Blue™ hTLR4 cells); assay: SEAP activity assay; assay type: cell-based, human; conditions: LPS-stimulated; absorbance at 620 nm; n ≥ 3
Summary of the method: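 Seeded at 2 × 10^5/well (24-well) and grown overnight, then treated with a range of test-compound concentrations with or without LPS. Supernatants heat-treated at 65 °C for 10 min. SEAP (NF-κB reporter) detected with HEK-Blue detection medium.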

[5] = test system: multiple TLR signalling pathways; conditions: ref [44]; cited from earlier work
[6] = test system: HEK-Blue™ hTLR4 cells; assay: MTT cell viability, HEK-Blue hTLR4 cells; assay type: cell-based, human; conditions: n ≥ 3
Summary of the method: as §1

[7] = test system: CIA mice; assay: Collagen-induced arthritis; assay type: in vivo, mouse (DBA/1 J); conditions: TIP3 10 nmol/g or MTX 2 mg/kg, i.p. daily from day 22
Summary of the method: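 Male DBA/1J mice (6–7 weeks, 20–23 g) immunised at tail base with 100 μg chicken type II collagen in an equal volume of complete Freund's adjuvant (day 0), boosted day 20. Groups of n = 7. Test compound (2·5 or 10 nmol/g) or methotrexate (2 mg/kg) in saline given i.p. once daily from day 22. Body weight, paw volume and arthritis index tracked. […] (maximum 16), twice weekly.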

[8] = test system: mice with IMQ-induced psoriasis-like disease; assay: Histology and immunohistochemistry of back skin, psoriasis model; assay type: in vivo, mouse (C57BL/6); conditions: immunohistochemistry
Summary of the method: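 Back-skin lesions from imiquimod-treated C57BL/6 mice fixed in 4% paraformaldehyde, paraffin-embedded and sectioned at 7 μm. H&E staining used for epidermal/dermal thickness, measured by microscopy. Immunohistochemistry done with HRP/DAB detection using primary antibodies to CD68, CD4 and IL-17.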

Compound	Iκ-Bα degradation [1]	phosphorylation of p65 subunit of NF-κB (p-p65) [1]	expression of MAPKs [1]	LPS-induced TNF-α secretion [2]	cell viability [3]	further results
KKWKMRRNQFWIKIQR [CPP, reference compound]	neither peptide inhibited Iκ-Bα degradation	neither peptide inhibited Iκ-Bα degradation, phosphorylation of the p65 subunit of NF-κB (p-p65)	neither peptide inhibited Iκ-Bα degradation, phosphorylation of the p65 subunit of NF-κB (p-p65), or the expression of mitogen-activated protein kinase (MAPKs)	did not have any modulatory effect on TNF-α secretion	did not affect the cell viability at ≤50 µM	
TIPLLS [TIP2]						inhibition of LPS-induced SEAP activity (NF-κB) [4]: TIP3, but not TIP2, hampered the LPS-induced SEAP activity; TLR signalling inhibition [5]: TIP1, but not TIP2, abrogates multiple TLR signalling pathways; cell viability / cytotoxicity ([6]; 12·5 to 50 μM): did not show any significant cytotoxicity; cell viability / cytotoxicity ([6]; high concentration, 100 μM): slight cytotoxicity
DYDVCVCH [TIP3 w/o CPP]	neither peptide inhibited Iκ-Bα degradation	neither peptide inhibited Iκ-Bα degradation, phosphorylation of the p65 subunit of NF-κB (p-p65)	neither peptide inhibited Iκ-Bα degradation, phosphorylation of the p65 subunit of NF-κB (p-p65), or the expression of mitogen-activated protein kinase (MAPKs)	did not have any modulatory effect on TNF-α secretion	did not affect the cell viability at ≤50 µM	
CN(Cc1cnc2nc(N)nc(N)c2n1)c1ccc(C(=O)N[C@@H](CCC(=O)O)C(=O)O)cc1 [MTX, methotrexate, reference compound]						loss of body weight [7]: not observed; arthritis index ([7]; maximal score 16): significantly decreased; relative paw volume (large paw volume) ([7]; plethysmometer): TIP3 (10 nmol/g)- and MTX-injected mice did not; overexpression of CD4 in skin [8]: just as in the MTX-treated group; overexpression of CD68 in skin [8]: just as in the MTX-treated group; overexpression of IL-17 in skin [8]: just as in the MTX-treated group
